We go through seven molecules from ChEMBL document CHEMBL4052805, “Discovery of novel 4(1H)-quinolone derivatives as potential antiproliferative and apoptosis inducing agents” (Bioorg Med Chem Lett, 2017).

Structures can show the parent of a compound that is named as a salt. Active and inactive are the calls of the source. The rule behind the calls is not given here. Where only a bound is given, the exact number is not on record here.

One assay relates to HEp-2. The assay can be described thus: Cytotoxicity against human Hep2 cells assessed as reduction in cell viability after 24 hrs by MTT assay. The conditions noted are these: HEp-2, 24 h.
The next assay relates to HeLa. Put plainly: Cytotoxicity against human HeLa cells assessed as reduction in cell viability after 24 hrs by MTT assay.
The subject of a further assay is MCF7. Put plainly: Cytotoxicity against human MCF7 cells assessed as reduction in cell viability after 24 hrs by MTT assay. Particulars: MCF7, 24 h.
For the next assay, the system named is PC-3. Put plainly: Cytotoxicity against human PC3 cells assessed as reduction in cell viability after 24 hrs by MTT assay. Particulars: PC-3, 24 h.
The subject of assay [1] is HepG2. Put plainly: Cytotoxicity against human HepG2 cells assessed as reduction in cell viability after 24 hrs by MTT assay. Particulars: HepG2, 24 h.
The subject of the next assay is HCT-8. Put plainly: Cytotoxicity against human HCT8 cells assessed as reduction in cell viability after 24 hrs by MTT assay. The conditions noted are these: HCT-8, 24 h.
In the next assay the test system is BGC-823. The assay can be described thus: Cytotoxicity against human BGC823 cells assessed as reduction in cell viability after 24 hrs by MTT assay. Particulars: BGC-823, 24 h.
The test system of assay [2] is HepG2. Put plainly: Induction of apoptosis in human HepG2 cells assessed as increase in Bak protein expression at 10 to 20 ug/ml after 24 hrs by Western blot analysis. It is filed as functional, cell-based.
Assay [3] has as its system HepG2. The assay can be described thus: Induction of apoptosis in human HepG2 cells assessed as viable cells at 20 ug/ml after 24 hrs by annexin V-FITC/propidium iodide staining based flow cytometry (reference value: 89.59%). It is filed as functional. Particulars: HepG2, 24 h, read-out: Activity.
The test system of assay [4] is HepG2. Put plainly: Increase in p53 expression in human HepG2 cells at 10 to 20 ug/ml after 24 hrs by Western blot analysis. It is filed as functional, cell-based.
Assay [5] concerns the target Cellular tumor antigen p53 (Homo sapiens) (UniProt P04637). The assay can be described thus: Activation of p53 (unknown origin) transfected in human HepG2 cells at 4 uM after 24 hrs by dual-luciferase assay relative to control. It is filed as cell-based. Put shortly:
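HepG2 cells transfected with the pathway reporter for 24 h, then exposed to 4 μM compound for a further 24 h; reporter activity read by dual-luciferase assay.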

For assay [6], the system named is HepG2. Put plainly: Induction of apoptosis in human HepG2 cells assessed as necrotic cells at 10 ug/ml after 24 hrs by annexin V-FITC/propidium iodide staining based flow cytometry (reference value: 0.36%). It is filed as functional.
Assay [7] deals with HepG2. Put plainly: Induction of apoptosis in human HepG2 cells assessed as viable cells at 10 ug/ml after 24 hrs by annexin V-FITC/propidium iodide staining based flow cytometry (reference value: 89.59%). It is filed as functional. The conditions noted are these: HepG2, 24 h, read-out: Activity.
In assay [8] the test system is HepG2. Put plainly: Induction of DNA damage in human HepG2 cells assessed as increase in caspase-3 level after 24 hrs by Western blot analysis. It is filed as functional, cell-based.
The test system of assay [9] is HepG2. The assay can be described thus: Induction of DNA damage in human HepG2 cells assessed as increase in PARP level after 24 hrs by Western blot analysis. It is filed as functional, cell-based.
Assay [10] deals with HepG2. Put plainly: Cell cycle arrest in human HepG2 cells assessed as accumulation at G2/M phase after 24 hrs by propidium iodide staining based flow cytometry. It is filed as functional.
Assay [11] concerns HepG2. The assay can be described thus: Induction of apoptosis in human HepG2 cells assessed as late apoptotic cells at 20 ug/ml after 24 hrs by annexin V-FITC/propidium iodide staining based flow cytometry (reference value: 3.50%). It is filed as functional.
The test system of assay [12] is HepG2. The assay can be described thus: Anticlonogenic activity against human HepG2 cells at 10 uM treated for 24 hrs measured after 6 days by crystal violet staining based assay. It is filed as functional, cell-based.
For assay [13], the target named is Cellular tumor antigen p53 (Homo sapiens) (UniProt P04637). The assay can be described thus: Activation of p53 in human HepG2 cells assessed as increase in p21 expression at 10 to 20 ug/ml after 24 hrs by Western blot analysis. It is filed as cell-based.
Sequence of Cellular tumor antigen p53 (Homo sapiens) (P04637 whole entry, looked up): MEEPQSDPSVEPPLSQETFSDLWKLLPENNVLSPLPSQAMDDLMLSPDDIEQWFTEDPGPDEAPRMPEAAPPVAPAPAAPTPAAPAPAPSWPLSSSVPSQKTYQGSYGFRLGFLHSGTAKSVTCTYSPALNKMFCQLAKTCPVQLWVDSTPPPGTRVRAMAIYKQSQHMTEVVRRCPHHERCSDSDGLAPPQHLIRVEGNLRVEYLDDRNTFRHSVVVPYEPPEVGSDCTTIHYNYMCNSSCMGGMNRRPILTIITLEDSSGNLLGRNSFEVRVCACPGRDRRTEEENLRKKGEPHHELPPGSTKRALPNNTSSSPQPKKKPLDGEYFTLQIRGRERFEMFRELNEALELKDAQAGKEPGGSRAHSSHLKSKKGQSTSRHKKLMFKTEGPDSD
Assay [14] concerns HepG2. Put plainly: Induction of apoptosis in human HepG2 cells assessed as necrotic cells at 20 ug/ml after 24 hrs by annexin V-FITC/propidium iodide staining based flow cytometry (reference value: 0.36%). It is filed as functional.
Assay [15] has as its system HepG2. Put plainly: Induction of apoptosis in human HepG2 cells assessed as early apoptotic cells at 20 ug/ml after 24 hrs by annexin V-FITC/propidium iodide staining based flow cytometry (reference value: 6.56%). It is filed as functional.
Assay [16] relates to HepG2. The assay can be described thus: Induction of apoptosis in human HepG2 cells assessed as early apoptotic cells at 10 ug/ml after 24 hrs by annexin V-FITC/propidium iodide staining based flow cytometry (reference value: 6.56%). It is filed as functional.
Assay [17] relates to HepG2. The assay can be described thus: Antiproliferative activity against human HepG2 cells up to 100 uM by CCK-8 assay. Particulars: TDE = time-dependent effect. It is filed as functional, cell-based. Put shortly:
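HepG2 cells were seeded and left 24 h, then treated with a range of compound concentrations for 24 h. Viability was read by CCK-8 assay.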

Assay [18] concerns HepG2. Put plainly: Induction of apoptosis in human HepG2 cells after 24 hrs by annexin V-FITC/propidium iodide staining based flow cytometry. It is filed as functional, cell-based.
The subject of assay [19] is HepG2. Put plainly: Downregulation of CDK1 expression in human HepG2 cells after 24 hrs by Western blot analysis. It is filed as functional, cell-based.
In assay [20] the test system is HepG2. The assay can be described thus: Downregulation of cyclin B1 expression in human HepG2 cells after 24 hrs by Western blot analysis. It is filed as functional, cell-based.
In assay [21] the test system is HepG2. The assay can be described thus: Induction of apoptosis in human HepG2 cells assessed as late apoptotic cells at 10 ug/ml after 24 hrs by annexin V-FITC/propidium iodide staining based flow cytometry (reference value: 3.50%). It is filed as functional.

As to `C=CCn1cc(C(=O)NCCCN)c(=O)c2ccc(Cl)cc21`, the half-maximal inhibitory concentration (IC50) with HEp-2 stood at 36.5 µM; in the assay with HeLa, 22.4 µM; with MCF7 it was 31.6 µM; with PC-3, 13.2 µM; in the assay on HepG2 [1] it was 17 µM; with HCT-8, 34.7 µM. The IC50 in the assay with BGC-823 worked out at 20 µM.

With `Cl.NCCCNC(=O)c1cn(CCCc2ccccc2)c2cc(Cl)ccc2c1=O`, the result (in the assay with HepG2 [2]; in the assay on HepG2 [4]; in the assay with HepG2 [12]; in assay [13]) was Active. Besides, in the assay on HepG2 [3], the viability at 20 µg/mL stood at 66.3%. The half-inhibitory concentration (IC50) was 3.24 µM in the assay with HEp-2; 2.31 µM with HeLa; 3.12 µM with MCF7; 6.92 µM in the assay with PC-3; < 1 µM in the assay with HepG2 [1]; 6.03 µM in the assay on HCT-8. Moreover, in the assay on BGC-823, the IC50 stood at 3.2 µM. Further, the fold change (FC) in assay [5] worked out at 1.5. Besides, the Activity was 0.75% in the assay on HepG2 [6]; “Dose-dependent effect” in the assay with HepG2 [8]; “Dose-dependent effect” in the assay with HepG2 [9]; “Dose-dependent effect” in the assay with HepG2 [10]; 18.44% in the assay with HepG2 [11]; 4.5% in the assay with HepG2 [14]. Besides, the Activity in the assay on HepG2 [15] was 10.72%; with HepG2 [16], 7.01%; in the assay on HepG2 [17] it was “Tde”; in the assay on HepG2 [18], “Dose-dependent effect”; in the assay on HepG2 [19], “Dose-dependent effect”; in the assay with HepG2 [20], “Dose-dependent effect”. The Activity in the assay on HepG2 [21] is listed as 3.71%. Besides, the viability at 10 µg/mL with HepG2 [7] was 88.5%.

For the molecule `CCCCn1cc(C(=O)NCCCN)c(=O)c2ccc(Cl)cc21`, the IC50 is 21.7 µM in the assay on HEp-2; 15 µM in the assay on HeLa; 12.6 µM with MCF7; 12 µM in the assay with PC-3; 5.23 µM in the assay with HepG2 [1]; 22.3 µM with HCT-8. Moreover, the IC50 in the assay with BGC-823 came to 16.6 µM.

Regarding `NCCCNC(=O)c1cn(Cc2ccccc2)c2cc(Cl)ccc2c1=O`, the IC50 turned out to be 8.31 µM in the assay with HEp-2; 4.54 µM in the assay on HeLa; 5.02 µM in the assay on MCF7; 9.12 µM with PC-3; 5.42 µM with HepG2 [1]; 14.5 µM with HCT-8. In addition, the half-inhibitory concentration (IC50) with BGC-823 came to 6.71 µM.

With `COc1cccc2c1C(=O)c1c(O)c3c(c(O)c1C2=O)C[C@@](O)(C(=O)CO)C[C@@H]3O[C@H]1C[C@H](N)[C@H](O)[C@H](C)O1` [DOXORUBICIN HYDROCHLORIDE], the half-maximal inhibitory concentration (IC50) in the assay on HEp-2, in the assay on HeLa, in the assay on MCF7, in the assay on PC-3, with HepG2 [1] and in the assay with HCT-8 was < 1 µM each time. In addition, the IC50 with BGC-823 was < 1 µM.

For `CCn1cc(C(=O)NCCCN)c(=O)c2ccc(Cl)cc21`, the half-inhibitory concentration (IC50) in the assay with HEp-2 was found to be 28.2 µM; with HeLa, 20 µM; in the assay with MCF7 it was 35.5 µM; with PC-3, 12.6 µM; in the assay on HepG2 [1], 13.8 µM; with HCT-8 it was 31.6 µM. The IC50 with BGC-823 came to 30.2 µM.

In the case of `Oc1ccnc2cc(Cl)ccc12`, the IC50 with HEp-2, in the assay on HeLa, in the assay on MCF7, with PC-3, in the assay with HepG2 [1] and with HCT-8 was > 50 µM each time. Besides, in the assay on BGC-823, the IC50 is > 50 µM.
